Results on six compounds are retold here after ChEMBL document CHEMBL3259694, “Design and synthesis of molecular probes for the determination of the target of the anthelmintic drug praziquantel” (Bioorg Med Chem Lett, 2014).

Activity calls are given as the source filed them. The rule behind the calls is not given here.

Series [1] relates to Schistosoma mansoni. The series is described as follows: Anthelmintic activity against sexually mature Schistosoma mansoni PR-1 adult worm assessed as parasite death incubated for overnight measured after 7 days drug wash-out period by stereomicroscopic analysis. The class given is functional, organism-based. Conditions: PR-1, 168 h. A digest of the protocol: (§1)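 Adult male worms exposed in vitro overnight to a range of concentrations, then washed and kept 7 days in drug-free medium. Motility, contraction and survival were scored at day 7. EC50 was taken from dose-response curves of percent worms alive at day 7 against log concentration, as mean and SEM of three replicates, with 95% confidence intervals.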

A short description of series [2]: Solubility in 1% DMSO at >300 uM. It counts as physicochemical.
Series [3] has as its system Schistosoma mansoni. The series can be described thus: Anthelmintic activity against sexually mature Schistosoma mansoni PR-1 adult worm assessed as parasite death by measuring worm contractility at 1 uM incubated for overnight measured after 7 days drug wash-out period by stereomicroscopic analysis. It counts as functional, organism-based. The procedure, abridged: as §1

In series [4] the test system is Schistosoma mansoni. The series is described as follows: Anthelmintic activity against sexually mature Schistosoma mansoni PR-1 adult worm assessed as parasite death by measuring worm contractility at 0.3 uM incubated for overnight measured after 7 days drug wash-out period by stereomicroscopic analysis. It counts as functional, organism-based. A digest of the protocol:
as §1

Series [5] in a line: Solubility in 1% DMSO at 300 uM. It counts as physicochemical.
Series [6] concerns Schistosoma mansoni. The series can be described thus: Anthelmintic activity against sexually mature Schistosoma mansoni PR-1 adult worm assessed as loosely curled worm with little movement at >100 uM incubated for overnight measured after 7 days drug wash-out period by stereomicroscopic analysis. It counts as functional, organism-based. A digest of the protocol:
as §1

Series [7] has as its system Schistosoma mansoni. The series is described as follows: Anthelmintic activity against sexually mature Schistosoma mansoni PR-1 adult worm assessed immediate worm contraction by stereomicroscopic analysis. The class given is functional, organism-based. The procedure, abridged: (§2)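 Adult male worms were watched for contraction, shortening or paralysis at once on addition of the compound. Worms were then kept overnight in its presence before washout.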

Series [8] concerns Schistosoma mansoni. The series is described as follows: Anthelmintic activity against sexually mature Schistosoma mansoni PR-1 adult worm assessed immediate worm shortening by stereomicroscopic analysis. It counts as functional, organism-based. The procedure, abridged:
as §2

The test system of series [9] is Schistosoma mansoni. The series is described as follows: Anthelmintic activity against sexually mature Schistosoma mansoni PR-1 adult worm assessed as worm contractility and little movement at >60 uM incubated for overnight measured after 7 days drug wash-out period by stereomicroscopic analysis. It counts as functional, organism-based. The procedure, abridged:
as §1

Series [10] deals with Schistosoma mansoni. The series can be described thus: Anthelmintic activity against sexually mature Schistosoma mansoni PR-1 adult worm assessed as worm contractility without movement at >40 uM incubated for overnight measured after 7 days drug wash-out period by stereomicroscopic analysis. The class given is functional, organism-based. A digest of the protocol: as §1
Series [11] has as its system Schistosoma mansoni. The series can be described thus: Anthelmintic activity against sexually mature Schistosoma mansoni PR-1 adult worm assessed immediate worm paralysis by stereomicroscopic analysis. It counts as functional, organism-based. A digest of the protocol: as §2

Broadly, the EC50 is the concentration needed to bring the measured effect to its halfway point. Consider `C#CCN(Cc1ccc(C(=O)N2CC(=O)N3CCc4ccccc4[C@@H]3C2)cc1)C(=O)CCCCCNC(=O)CCC1(C)N=N1`, for which the EC50 in the series on Schistosoma mansoni [1] was more than 300 µM. Also, the solubility result in [2] was “soluble”.
In the case of `O=C(C1CCCCC1)N1CC(=O)N2CCc3ccccc3C2C1` (racemic) [PRAZIQUANTEL], the result in the series on Schistosoma mansoni [3] was Active. Further, the EC50 in the series on Schistosoma mansoni [1] stood at 2.5 µM.
In the case of `O=C(C1CCCCC1)N1CC(=O)N2CCc3ccccc3[C@@H]2C1` [PRAZIQUANTEL, (R)-], in the series with Schistosoma mansoni [4], the outcome was Active. For the same compound, the EC50 in the series on Schistosoma mansoni [1] is 0.5 µM.
For `C#CCN(C(=O)c1ccc(C2(C(F)(F)F)N=N2)cc1)c1ccc(C(=O)N2CC(=O)N3CCc4ccccc4[C@@H]3C2)cc1`, the EC50 with Schistosoma mansoni [1] amounted to 132 µM. For the same compound, in [5], the solubility result is “soluble”. Besides, the outcome in the series on Schistosoma mansoni [6] was Active. The outcome with Schistosoma mansoni [7] and with Schistosoma mansoni [8] was inactive.
On to `O=C(C1CCCCC1)N1CC(=O)N2CCc3ccccc3[C@H]2C1`, for which the outcome in the series on Schistosoma mansoni [9] was Active. The EC50 in the series with Schistosoma mansoni [1] is 78.1 µM.
Consider `Cc1cc(C)n2c1C=C1C=CC(CCC(=O)N3CC(=O)N4CCc5ccccc5[C@@H]4C3)=[N+]1[B-]2(F)F`, for which the concentration for a half-maximal effect (EC50) with Schistosoma mansoni [1] came out at 53.3 µM. Besides, in the series with Schistosoma mansoni [10], the outcome was Active. The outcome in the series on Schistosoma mansoni [7] and in the series with Schistosoma mansoni [11] was inactive.
